# In ChEMBL document CHEMBL5674889, “Enhanced JunD/RSK3 signalling due to loss of BRD4/FOXD3/miR-548d-3p axis determines BET inhibition resistance” (2020):
# Calls of active or inactive are those of the source. The calls are words filed in the database; no cut-off is given here.
# Experiments:
# MDA-MB-231 [1] = assay: Induction of apoptosis in human MDA-MB-231 cells over expressing RSK3 assessed as viable cells at 1 uM by Annexin V-FITC flow cytometric analysis (reference value: 91.18%); assay type: functional; conditions: read-out: Activity
# Summary of the method: (§1)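 Stable clones (vector, RSK3-overexpressing or RPS6KA2-knockdown) treated ± JQ1 1 μM. Cells washed twice in PBS, resuspended at 1 × 10^6 cells/ml in binding buffer, stained with Annexin V-FITC and propidium iodide for 10 min at room temperature in the dark, then read by flow cytometry. Three independent experiments; one-way ANOVA.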
# MDA-MB-231 [2] = assay: Antiproliferative activity in human FOXD3-knockdown MDA-MB-231 cells co-silenced with shRNA of RPS6KA2 assessed as cell growth at 1 uM by CCK-8 assay; assay type: functional, cell-based
# HEK-293T = assay: Effect on human HEK293T cells transfected with FOXD3 assessed as decrease in luciferase activity at 1 uM for 6 hrs by Luciferase reporter assay; assay type: functional, cell-based
# BT-549 [3] = assay: Cytotoxicity in human RSK3-overexpressing BT-549 cells assessed as cell viability at 1 uM for 48 hrs by CellTiter-Glo luminescent cell viability assay; assay type: functional, cell-based
# Summary of the method: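 CellTiter-Glo viability: stable overexpressing or shRNA clones (puromycin 1.0 μg/ml selection) seeded 3000 cells/well, adhered overnight, then exposed to 1 μM for 48 h. Luminescence is background-subtracted and normalised to DMSO-treated control. Triplicates, mean ± SD, one-way ANOVA. MDA-MB-231 cells are kept in DMEM and BT549 in RPMI-1640, each with 10% FBS.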
# BT-549 [4] = assay: Effect on human BT-549 cells assessed as RSK3 protein expression at 1 uM for 24 hrs by Western blot analysis; assay type: functional, cell-based
# Summary of the method: (§2)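 Western blot for RSK3 in MDA-MB-231 and BT549 cells treated with DMSO or 1 μM for 0, 12 and 24 h. Antibody used at 1:1000.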
# MDA-MB-231 [5] = assay: Antitumor activity against human MDA-MB-231 cells xenografted in BALB/c nude mouse model assessed as reduction of tumor size in the presence of osimertinib at 35 mg/kg/day, sc administered every 2 days for 30 days; assay type: functional, organism-based; conditions: time 30.0 day
# Summary of the method: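 MDA-MB-231 xenografts used 1 × 10^6 cells injected subcutaneously into female BALB/c nude mice (4–6 weeks). Animals were split into four groups (n = 7) at ~100 mm3: vehicle, osimertinib 10 mg/kg, 35 mg/kg agent, or the combination, each given every 2 days. Volume was measured by calliper as length × width²/2; tumours were weighed at end.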
# MDA-MB-231 [6] = assay: Induction of apoptosis in human MDA-MB-231 cells expressing vector control assessed as viable cells at 1 uM by Annexin V-FITC flow cytometric analysis (reference value: 91.91%); assay type: functional; conditions: read-out: Activity; summary of the method: as §1
# BT-474 = assay: Antiproliferative activity in human FOXD3-overexpressing BT-474 cells assessed as cell growth at 1 uM by CCK-8 assay; assay type: functional, cell-based
# BT-549 [7] = assay: Antiproliferative activity in human RPS6KA2-knockdown BT-549 cells assessed as inhibited cell growth at 1 uM for 48 hrs by CCK-8 assay; assay type: functional, cell-based
# MDA-MB-231 [8] = assay: Downregulation of miR-548d-3p expression in human MDA-MB-231 cells at 1 uM by real-time PCR analysis; assay type: functional, cell-based
# BT-549 [9] = assay: Effect on human RPS6KA2 knockdown BT-549 cells assessed as RSK3 protein expression at 1 uM for 24 hrs by Western blot analysis; assay type: functional, cell-based
# MDA-MB-231 [10] = assay: Effect on human MDA-MB-231 cells assessed as RSK3 protein expression at 1 uM for 24 hrs by Western blot analysis; assay type: functional, cell-based; summary of the method: as §2
# MDA-MB-231 [11] = assay: Effect on human JUND-knockdown MDA-MB-231 cells assessed as reduction of RSK3 protein expression at 1 uM by Western blot analysis; assay type: functional, cell-based
# Summary of the method: (§3)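 RSK3 and JunD were probed by western blot in JUND-knockdown or JUND-overexpressing stable clones and their controls, all selected with puromycin 1.0 μg/ml. Antibodies used at 1:1000.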
# MDA-MB-231 [12] = assay: Induction of apoptosis in human MDA-MB-231 cells expressing vector control assessed as early apoptotic cells at 1 uM by Annexin V-FITC flow cytometric analysis (reference value: 4.02%); assay type: functional; summary of the method: as §1
# BT-549 [13] = assay: Antiproliferative activity in human FOXD3-knockdown BT-549 cells assessed as cell growth at 1 uM by CCK-8 assay; assay type: functional, cell-based
# MDA-MB-231 [14] = assay: Induction of apoptosis in human MDA-MB-231 cells over expressing RSK3 assessed as early apoptotic cells at 1 uM by Annexin V-FITC flow cytometric analysis (reference value: 3.85%); assay type: functional; summary of the method: as §1
# MDA-MB-231 [15] = assay: Effect on human JUND-overexpressing MDA-MB-231 cells assessed as RSK3 protein expression at 1 uM by Western blot analysis; assay type: functional, cell-based; summary of the method: as §3
# MDA-MB-231 [16] = assay: Effect on induction of RPS6KA2 transcription in human MDA-MB-231 cells assessed as JunD protein expression at 1 uM for 24 hrs by Western blot analysis; assay type: functional, cell-based
# MDA-MB-231 [17] = assay: Antiproliferative activity in human MDA-MB-231 cells assessed as cell growth in the presence of miR-548d-3p inhibitor at 1 uM by CCK-8 assay; assay type: functional, cell-based
# Summary of the method: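 BLBC cells transfected with miR-548d-3p mimic or inhibitor, with or without JQ1; growth read by CCK-8 assay relative to DMSO-treated control, seeded at 3000/well. Triplicates, mean ± SD, one-way ANOVA.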
# MDA-MB-231 [18] = assay: Effect on human RPS6KA2-knockdown MDA-MB-231 cells assessed as RSK3 protein expression at 1 uM by Western blot analysis; assay type: functional, cell-based
# MDA-MB-231 [19] = assay: Effect on human MDA-MB-231 cells assessed as RSK3 […] expression at 1 uM for 24 hrs by Western blot analysis; assay type: functional, cell-based
# BT-549 [20] = assay: Effect of human RSK3-overexpressing BT-549 cells assessed as suppression of tumour sphere formation at 1 uM by Tumour sphere assay; assay type: functional, cell-based
# MDA-MB-231 [21] = assay: Antiproliferative activity in human MDA-MB-231 cells assessed as cell growth in the presence of erlotinib at 1 uM by CellTiter-Glo luminescent cell viability assay; assay type: functional, cell-based
# Summary of the method: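 BLBC cells seeded at 3000/well, adhered overnight, then exposed to JQ1 (1 μM) with or without an EGFR inhibitor (1 μM) for 48 h; control and RPS6KA2-shRNA clones tested. Viability by CellTiter-Glo luminescence, background-subtracted and normalized to DMSO-treated control; triplicates, mean ± SD, one-way ANOVA against JQ1 alone.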
# BT-549 [22] = assay: Effect on JUND dependent RPS6KA2 transcription in human JUND-knockdown BT-549 cells assessed reduction in transcription level at 1 uM by ChIP-RT-PCR analysis; assay type: functional, cell-based
# Summary of the method: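 ChIP-qPCR used ~1 × 10^6 cross-linked JUND-knockdown or control cells treated with DMSO or 1 μM for 6 h. Immunoprecipitated DNA was quantified by real-time PCR with primers specific to the RPS6KA2 enhancer. Non-specific primers downstream of the gene 3′ end served as control.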
# BT-549 [23] = assay: Antiproliferative activity in human BT-549 cells assessed as inhibition of cell growth at 1 uM by CCK-8 assay; assay type: functional, cell-based
# MCF7 = assay: Antiproliferative activity in human FOXD3-overexpressing MCF7 cells assessed as cell growth at 1 uM by CCK-8 assay; assay type: functional, cell-based
structure (smiles),measurement,setting,value
Cc1sc2c(c1C)C(c1ccc(Cl)cc1)=N[C@@H](CC(=O)OC(C)(C)C)c1nnc(C)n1-2,viability at 1 µM,MDA-MB-231 [1],88.3%
same,Activity,MDA-MB-231 [2],Active
same,Activity,HEK-293T,Active
same,Activity,BT-549 [3],Active
same,Activity,BT-549 [4],Active
same,Activity,MDA-MB-231 [5],Active
same,viability at 1 µM,MDA-MB-231 [6],76.7%
same,Activity,BT-474,Active
same,Activity,BT-549 [7],Active
same,Activity,MDA-MB-231 [8],Active
same,Activity,BT-549 [9],Active
same,Activity,MDA-MB-231 [10],Active
same,Activity,MDA-MB-231 [11],Active
same,Activity,MDA-MB-231 [12],16.3%
same,Activity,BT-549 [13],Active
same,Activity,MDA-MB-231 [14],7.14%
same,Activity,MDA-MB-231 [15],Active
same,Activity,MDA-MB-231 [16],Active
same,Activity,MDA-MB-231 [17],Active
same,Activity,MDA-MB-231 [18],Active
same,Activity,MDA-MB-231 [19],Active
same,Activity,BT-549 [20],Active
same,Activity,MDA-MB-231 [21],Active
same,Activity,BT-549 [22],Active
same,Activity,BT-549 [23],Active
same,Activity,MCF7,Active
